Rows were chosen to be rich in hits. Some 2.3% of all compounds tested hit in one or more screens of this group.
TRPC6 inhibitor = mouse TRPC6 channel inhibition; HEK293-TRPC6, membrane potential dye, ACh-evoked depolarization; stronger effect = lower value; 310,000 compounds, 1.1% hits; Q61143; B-score at 10 µM;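 active means B-score under library mean minus 3 SD, initial fluorescence not abnormally high, positive integrated signal ratio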;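 further: B-score derived from integrated fluorescence ratio over the kinetic read; more negative B-score means stronger inhibition of depolarization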
FID counter = fluorescent intercalator displacement, NS3 helicase counter-screen | DNA fluorescent intercalator displacement, fluorescence | inhibition, % at 7.9 µM | 290,000 compounds, 0.17% hits | AID 1845; in the data active means inhibition above about 37%;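 further: 0% = vehicle and 100% = reference compound; higher means more ethidium bromide displaced from hairpin DNA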
TRPC4 potent = allosterically enhances the mouse TRPC4 cation channel | Q9QUQ5 | HEK293 TRPC4beta/mu-opioid, DAMGO EC20, Fluo-4 Ca2+ flux; stronger effect = higher value | B-score at 10 µM | 310,000 compounds, 0.42% hits | AID 2227;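 active means B-score of calcium response area above 5 SD of library B-scores, with initial fluorescence ratio within 5 SD of library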;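 further: B-score of integrated fluorescence ratio over time as area under calcium response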
TRPC6 act = mouse TRPC6 channel activation; Q61143; HEK293-TRPC6 membrane potential dye fluorescence; stronger effect = higher value; B-score at 10 µM; 310,000 compounds, 0.13% hits; AID 2550;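 active means B-score of the integrated fluorescence ratio above library mean plus 3 SD, and starting fluorescence ratio within library mean plus 5 SD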;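 further: higher score means more depolarization so channel activation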
TRPC4 act = activators of mouse TRPC4 channel; HEK293 TRPC4beta/mu-opioid, Fluo4 calcium fluorescence; stronger effect = higher value; B-score at 10 µM; 310,000 compounds, 0.49% hits; AID 2237;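 active means B-score above 5 SD of library B-scores, and initial fluorescence ratio not above library mean plus 5 SD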;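 further: positive B-score marks a calcium rise read as TRPC4 activation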
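Assay system: HEK293 cells stably co-expressing mouse TRPC4beta and mu-opioid receptor / Timing: Fluo4 dye loading 45 min at room temperature, 110 s recording / Signal: Fluo4 calcium-sensitive dye fluorescence, kinetic, 1 Hz baseline / Read-out: integrated baseline-normalised fluorescence ratio, converted to per-well B score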
TRPC4 block = inhibitors of mouse TRPC4 channel; Q9QUQ5; HEK293 TRPC4beta/mu-opioid, DAMGO-evoked Fluo4 calcium flux; stronger effect = lower value; B-score at 10 µM; 300,000 compounds, 0.39% hits;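 active means B-score over 3 SD under the library average, no early fluorescence shift, positive overall ratio signal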
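Assay system: HEK293 cells with stable TRPC4beta plus mu-opioid receptor expression. Dosing: single dose. Measured by: Fluo4 Ca2+ flux fluorescence. Also added: DAMGO in two steps, submaximal then maximal. Read-out: B score from integrated Fluo4 fluorescence ratio.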
* marks the source's active call; other numbers are inactive results; i = inactive; x = not tested or not shown.

SMILES	TRPC6 inhibitor	FID counter	TRPC4 potent	TRPC6 act	TRPC4 act	TRPC4 block
CCn1c(N2CCN(S(=O)(=O)CC)CC2)nc2ccccc21	i	-1	i	i	126*	i
CCn1c(N2CCN(C(=O)/C=C/c3ccccc3)CC2)nc2ccccc21	i	-31	i	i	94*	i
COc1ccc(Nc2nc(N3CCN(C)CC3)nc3ccccc23)c(OC)c1	i	46*	i	i	i	i
O=C(CSC(=S)N1CCCC1)N1CCN(S(=O)(=O)c2ccccc2F)CC1	i	x	i	i	i	i
COc1ccc(C)cc1Nc1n[n+](-c2ccccc2)c(-c2ccc(SC)cc2)s1	i	14	i	i	i	i
O=C(NCCCN1CCOCC1)C1COc2ccccc2O1 (configuration not stated)	i	3	i	i	i	i
COc1ccc(OC)c(NC(=O)COC(=O)Cc2ccc(Br)cc2)c1	i	-22	i	i	i	i
CC(NC(=O)c1ccco1)C(c1cccs1)N1CCN(c2ccc(F)cc2)CC1 (configuration not stated)	i	-29	i	i	i	i
O=[N+]([O-])c1ccc(S(=O)(=O)N2CCN=C2SCc2ccc(F)cc2)cc1	i	1	i	i	i	i
O=C(Nc1ccc(Cl)cc1)c1ccc2nsnc2c1	i	3	i	i	i	i
Cc1ccc(N(CC(=O)NC2CCCC2)C(=O)CNC(=O)c2cccs2)cc1F	i	-38	i	i	i	-7*
OCCn1ccc(-c2ccccc2OCc2ccc(F)cc2)n1	i	-23	i	i	i	i
CN(C)C(CNC(=O)c1ccc2ccccc2c1)c1ccco1 (configuration not stated)	i	2	i	i	68*	i
O=C(NNC(=S)NC(=O)c1cccc([N+](=O)[O-])c1)c1ccc(O)cc1	i	-1	i	i	i	i
O=C(CSC(=S)N1CCOCC1)c1cc2ccccc2oc1=O	i	-13	i	i	i	i
Cc1ccc(C(=O)N2CCCC(N3CCN(c4ccccc4C)CC3)C2)c(=O)[nH]1 (configuration not stated)	i	-15	i	i	i	i
CN(N)c1nc(C(F)(F)F)nc2ccccc12	i	0	i	i	i	i
CCC(C)NCCOCCOc1ccccc1-c1ccccc1 (configuration not stated)	i	25	i	i	i	-7*
CCCc1nnc(SCC(=O)Nc2ccccc2Cl)n1CC1CCCO1 (configuration not stated)	i	-17	i	i	i	i
Cc1cc2c(cc1C)N(Cc1ccc(Cl)cc1)C1=NCCCN12	i	x	111*	i	i	i
COc1cccc(CNC(=O)CCNC(=O)c2ccccc2OC)c1	i	-11	i	i	i	i
CCN(CC)CCn1c2ccccc2c2n[nH]c(=S)nc21	i	3	i	i	63*	i
C=CCOc1ccc(C2CC(C)=NN2c2ccccc2)cc1 (configuration not stated)	i	-14	i	i	i	-8*
Cc1ccccc1C(=O)Nc1cccc(NC(=S)NC(=O)c2cccs2)c1	i	-8	i	i	i	i
Cn1c(-c2ccc(F)cc2)cnc1NCc1ccc(F)cc1F	i	0	i	i	i	-6*
SMILES	TRPC6 inhibitor	FID counter	TRPC4 potent	TRPC6 act	TRPC4 act	TRPC4 block
CC1OC(O[C@H]2CC[C@]3(C)C4C=C[C@]56OC[C@@]7(CC[C@@H](C)[C@H](C)C75)[C@H](O)C[C@@]6(C)[C@]4(C)CC[C@H]3C2(C)C)C(OC2OC(CO)C(O)C(O)C2OC2OCC(O)C(O)C2O)C(O)C1O (some centres not stated)	i	x	11*	13*	356*	i
Cc1ccc(OCc2cc(C(=O)N(C)CCc3ccccn3)no2)cn1	i	-12	i	i	81*	i
CN(C)S(=O)(=O)c1cccc(NC(=O)c2ccc3c(c2)OCCO3)c1	i	x	i	i	i	i
N#CCCn1cc(CNCc2ccccc2)c(-c2cccc([N+](=O)[O-])c2)n1	i	13	i	i	i	-6*
Cc1ccc(OCCOCCN(C)C)c(Cl)c1	i	11	i	i	i	i
CCOC(=O)C1(CCOc2ccccc2)CCN(Cc2ccc3c(c2)OCCO3)CC1	i	21	i	i	61*	i
O=S(=O)(Nc1ccc(S(=O)(=O)Nc2cccc3ccccc23)cc1)c1ccccc1	i	-8	15*	i	i	i
Cc1ccc(OCC(O)CN2CCN(CCO)CC2)c(C)c1 (configuration not stated)	i	8	i	i	i	i
CCCCc1ccc(NC(=O)C2CCCC2)cc1	i	x	i	i	i	i
Cc1cc(C(=O)COC(=O)c2ccc(Cl)c(S(N)(=O)=O)c2)c(C)n1C1CC1	i	x	i	i	i	i
CCN1CCN(C(c2cc3cccc(C)c3[nH]c2=O)c2nnnn2Cc2ccccc2)CC1 (configuration not stated)	i	1	i	i	76*	i
Brc1ccc(OCc2ccccc2)c(CNCC2CCCO2)c1 (configuration not stated)	i	16	i	i	i	-6*
COCCCNC(=S)Nc1ccc(S(=O)(=O)Nc2cc(OC)nc(OC)n2)cc1	i	-14	i	i	i	i
CCCOP(=O)(c1ccc(N(C)C)cc1)C(O)c1c(Cl)cccc1Cl (configuration not stated)	i	-38	i	i	i	i
COc1ccc(CN(C)C(=O)c2oc3ccccc3c2CSC)cc1F	i	-38	i	i	i	i
CC(C)Cc1ccc(C(C)C(=O)Nc2cccnc2)cc1 (configuration not stated)	i	-12	i	i	45*	i

Compound activity as filed in PubChem BioAssay.
